Test results published in ChEMBL document CHEMBL1131108, “Phenothiazine inhibitors of trypanothione reductase as potential antitrypanosomal and antileishmanial drugs” (J Med Chem, 1998).

What was measured:
Trypanothione reductase [1] = biological target: T1, Trypanothione reductase (Trypanosoma cruzi, UniProt P28593); assay: Inhibitory activity against recombinant Trypanosoma cruzi (Trypanosoma cruzi) Trypanothione reductase; conditions: read-out: I50
Procedure, shortened: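 Recombinant T. cruzi TR, overexpressed in E. coli JM109 and homogeneous by SDS-PAGE, was used at about 0.3 µg/mL. Assay at 25 °C in 0.02 M HEPES pH 7.25 with 0.15 M KCl, 1 mM EDTA, 0.12 mM trypanothione disulfide and 0.1 mM NADPH, read at 340 nm. I50 came from nonlinear least-squares fitting of velocity versus inhibitor concentration using the linear competitive inhibition equation.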

[2] = biological target: T2, Glutathione reductase, mitochondrial (Homo sapiens, UniProt P00390); assay: Inhibitory activity against human erythrocyte glutathione reductase; '*' indicates No inhibition
T2 sequence (P00390 whole entry): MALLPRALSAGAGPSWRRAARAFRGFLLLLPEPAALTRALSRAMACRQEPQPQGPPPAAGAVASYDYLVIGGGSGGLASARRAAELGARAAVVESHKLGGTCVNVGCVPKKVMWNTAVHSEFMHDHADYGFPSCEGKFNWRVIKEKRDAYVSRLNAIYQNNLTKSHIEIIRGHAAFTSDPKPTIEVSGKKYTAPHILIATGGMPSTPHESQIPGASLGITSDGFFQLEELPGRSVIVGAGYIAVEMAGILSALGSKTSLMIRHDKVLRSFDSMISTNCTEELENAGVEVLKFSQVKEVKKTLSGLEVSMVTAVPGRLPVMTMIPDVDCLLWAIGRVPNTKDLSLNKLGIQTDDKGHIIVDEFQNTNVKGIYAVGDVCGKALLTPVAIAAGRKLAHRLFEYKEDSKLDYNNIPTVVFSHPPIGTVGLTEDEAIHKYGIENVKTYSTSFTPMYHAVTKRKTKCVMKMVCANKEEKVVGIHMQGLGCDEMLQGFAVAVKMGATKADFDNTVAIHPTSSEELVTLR
Procedure, shortened: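 Enzyme was isolated from human erythrocytes and assayed spectrophotometrically at 340 nm under literature conditions. Compounds were tested up to 1 mM, or 0.1 mM where solubility was limited.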

Mus musculus [3] = species: Mus musculus; assay: Effective dose against Leishmania donovani (Leishmania donovani) amastigotes in mouse peritoneal macrophages; assay type: functional; conditions: read-out: ED50 (the source's name)
Procedure, shortened: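 Mouse peritoneal macrophages kept on chamber slides in RPMI 1640 with 10% heat-inactivated foetal calf serum, 37 °C, 5% CO2, and infected with L. donovani MHOM/ET/69/L82 amastigotes taken from infected hamster spleens. After 24 h, compounds were added in a 3-fold dilution series in quadruplicate for 5 days. Slides were methanol-fixed and Giemsa-stained, then scored for the proportion of infected macrophages.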

Mus musculus [4] = species: Mus musculus; assay: Effective dose against Trypanosoma cruzi (Trypanosoma cruzi) trypomastigotes in mouse peritoneal macrophages; assay type: functional; conditions: read-out: ED50 (the source's name)
Trypanosoma brucei [5] = assay: Effective dose against Trypanosoma brucei) bloodstream form trypomastigotes; conditions: read-out: ED50 (the source's name)
Mus musculus [6] = species: Mus musculus; assay: Effective dose against Trypanosoma uM; assay type: functional
Mus musculus [7] = species: Mus musculus; assay: Effective dose against Leishmania donovani (Leishmania donovani) amastigotes in mouse peritoneal macrophages; Toxic to the macrophages; assay type: functional, organism-based
Procedure, shortened: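 Mouse peritoneal macrophages in RPMI 1640 + 10% heat-inactivated FCS, 37 °C, 5% CO2, infected with L. donovani (MHOM/ET/69/L82) amastigotes from infected hamster spleens. Compounds added 24 h post-infection in 3-fold dilutions, quadruplicate, for 5 days. Slides methanol-fixed, Giemsa-stained; proportion of infected macrophages scored.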

Mus musculus [8] = species: Mus musculus; assay: Effective dose against Trypanosoma cruzi (Trypanosoma cruzi) trypomastigotes in mouse peritoneal macrophages; Toxic to the macrophages; assay type: functional, organism-based
Procedure, shortened: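 T. cruzi (MHOM/BR/00/Y) trypomastigotes from infected L6 rat myoblast cultures infect mouse peritoneal macrophages at 5 parasites:1 macrophage, 37 °C, 5% CO2/air. Compounds in fresh medium 24 h post-infection, 3-fold dilutions, quadruplicate, 3 days. Cultures fixed, Giemsa-stained; proportion of infected macrophages scored.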

Trypanosoma brucei [9] = assay: Effective dose against Trypanosoma brucei) bloodstream form trypomastigotes in HMI-9 medium; conditions: read-out: ED50 (the source's name)
Trypanothione reductase [10] = biological target: T1, Trypanothione reductase; assay: Inhibitory activity against recombinant Trypanosoma cruzi (Trypanosoma cruzi) Trypanothione reductase (linear competitive type)
Mus musculus [11] = species: Mus musculus; assay: Effective dose against […]; Toxic to the macrophages; assay type: functional
Mus musculus [12] = species: Mus musculus; assay: Effective dose against Trypanosoma […]) trypomastigotes in mouse peritoneal macrophages; assay type: functional; conditions: read-out: ED50 (the source's name)
Trypanothione reductase [13] = biological target: T1, Trypanothione reductase; assay: Inhibitory activity against recombinant Trypanosoma cruzi (Trypanosoma cruzi) Trypanothione reductase; No inhibition at 1000 uM

T1 sequence (P28593 whole entry): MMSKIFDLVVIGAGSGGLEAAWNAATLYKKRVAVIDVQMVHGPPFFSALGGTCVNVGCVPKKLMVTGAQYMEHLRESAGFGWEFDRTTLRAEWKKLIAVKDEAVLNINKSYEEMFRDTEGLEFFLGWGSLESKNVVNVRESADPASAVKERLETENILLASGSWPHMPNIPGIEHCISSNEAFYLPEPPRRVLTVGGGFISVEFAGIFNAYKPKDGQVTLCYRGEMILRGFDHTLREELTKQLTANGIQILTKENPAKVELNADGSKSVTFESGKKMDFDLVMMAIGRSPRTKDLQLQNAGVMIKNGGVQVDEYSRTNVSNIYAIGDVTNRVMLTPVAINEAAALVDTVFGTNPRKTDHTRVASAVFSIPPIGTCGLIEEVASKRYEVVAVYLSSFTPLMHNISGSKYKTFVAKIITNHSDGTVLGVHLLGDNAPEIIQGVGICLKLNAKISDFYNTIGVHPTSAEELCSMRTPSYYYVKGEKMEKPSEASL

Row | SMILES | IC50 (Trypanothione reductase [1]) [µM] | I50 [2] | EC50 (Mus musculus [3]) [µM] | other results
1 | O=C(CNc1ccccc1)N1c2ccccc2Sc2ccc(Cl)cc21 | 256 | – | – | –
2 | CN(C)CCCN1c2ccccc2Sc2c(Cl)cccc21 | 765 | Not Active | 48.4 | EC50 (Mus musculus [4]): 29.5 µM; EC50 (Trypanosoma brucei [5]): 3.01 µM
3 | CC(=O)c1ccc2c(c1)N(C(C)=O)c1ccccc1S2 | 2810 | Not Active | – | –
4 | O=C(O)CCC(=O)N1c2ccccc2Sc2ccc(Cl)cc21 | 1480 | – | – | –
5 | CO/N=C(/C)c1ccc2c(c1)N(CCCN(C)C)c1ccccc1S2 | 351 | – | > 30 | ED50 (Mus musculus [6]): 10 µM; EC50 (Mus musculus [4]): > 30 µM
6 | CN(C)CCCN1c2ccccc2Sc2ccc(CN)cc21 | 219 | – | – | ED50 (Mus musculus [7]): Toxic; ED50 (Mus musculus [8]): Toxic; EC50 (Trypanosoma brucei [9]): 0.37 µM
7 | CCCC(=O)N1c2ccccc2Sc2ccc(Cl)cc21 | 95 | – | > 30 | EC50 (Mus musculus [4]): > 30 µM; EC50 (Trypanosoma brucei [9]): > 30 µM
8 | CN(C)CCCN1c2ccccc2Sc2ccc(C(F)(F)F)cc21 [TRIFLUPROMAZINE] | 110 | Not Active | – | Ki (Trypanothione reductase [10]): 30.2 µM; EC50 (Trypanosoma brucei [5]): 3.2 µM
9 | CNCCCN1c2ccccc2Sc2ccc(Cl)cc21 [NOR1-CHLORPROMAZINE] | 126 | Not Active | – | –
10 | CCCCCC(=O)c1ccc2c(c1)N(CCCN(C)C)c1ccccc1S2 | 171 | – | – | EC50 (Trypanosoma brucei [9]): > 30 µM
11 | CC(=O)N1c2ccccc2Sc2ccc(C(=O)CCl)cc21 | 436 | – | – | –
12 | CCCN1CCN(CCCN2c3ccccc3Sc3ccc(Cl)cc32)CC1 | 95.5 | Not Active | – | Ki (Trypanothione reductase [10]): 18.7 µM
13 | CN(C)CCCN1c2ccccc2Sc2ccc(Cl)cc21 [CHLORPROMAZINE] | 35.4 | Not Active | 4.9 | EC50 (Mus musculus [4]): > 10 µM; Ki (Trypanothione reductase [10]): 10.8 µM; EC50 (Trypanosoma brucei [5]): 3.69 µM
14 | CN(C)CCCN1c2ccccc2Sc2ccc(C(N)=O)cc21 | 458 | Not Active | – | –
15 | CCN(CC)CCCC(=O)N1c2ccccc2Sc2ccc(Cl)cc21 | 320 | – | – | –
16 | COC(=O)c1ccc2c(c1)N(CCCN(C)C)c1ccccc1S2 | 348 | Not Active | – | –
17 | CN(C)CCCN1c2ccccc2Sc2ccc(CO)cc21 | 1190 | Not Active | – | –
18 | CN(C)CCCN1c2ccccc2Sc2ccccc21 [PROMAZINE] | 108 | Not Active | – | Ki (Trypanothione reductase [10]): 59.1 µM
19 | O=C(CCC(=O)N1c2ccccc2Sc2ccc(Cl)cc21)NNc1ccccc1 | 151 | – | 34.2 | ED50 (Mus musculus [11]): Toxic; EC50 (Trypanosoma brucei [9]): 15.2 µM
20 | CC(=O)c1ccc2c(c1)N(C(C)=O)c1cc(C(C)=O)ccc1S2 | 49.1 | – | > 30 | EC50 (Mus musculus [4]): > 30 µM; EC50 (Trypanosoma brucei [9]): > 30 µM
21 | C/C(=N/OCc1ccccc1)c1ccc2c(c1)N(CCCN(C)C)c1ccccc1S2 | 204 | – | 16.5 | EC50 (Mus musculus [12]): 1.56 µM; EC50 (Mus musculus [4]): > 30 µM
22 | CN(C)C(C)(C)CN1c2ccccc2Sc2ccccc21 | 1180 | Not Active | – | –
23 | CC(=O)c1ccc2c(c1)N(CCCN(C)C)c1ccccc1S2 [ACEPROMAZINE] | 502 | – | – | ED50 (Mus musculus [7]): Toxic; ED50 (Mus musculus [8]): Toxic; EC50 (Trypanosoma brucei [9]): 6.42 µM
24 | CCN(CC)CC(=O)N1c2ccccc2Sc2ccc(Cl)cc21 | 829 | – | – | –
25 | CCC(=O)c1ccc2c(c1)N(CCCN(C)C)c1ccccc1S2 | 357 | – | > 30 | EC50 (Mus musculus [4]): > 30 µM; EC50 (Trypanosoma brucei [9]): 10.1 µM
26 | c1ccc2c(c1)Nc1ccccc1S2 [PHENOTHIAZINE] | – | – | – | I50 (Trypanothione reductase [13]): No inhibition
